Laboratory results: PMC4431946 (Journal of the American Chemical Society, 2015)
Like-named read-outs stand apart in the source and are kept apart here.

Columns and labels:
rat nNOS [1] = molecular target: T1, rat nNOS (Rattus norvegicus, UniProt P29476); experiment: Irreversible inhibition kinetics; format: biochemical; conditions: for time-dependent inactivation of nNOS: result in words
rat nNOS [2] = molecular target: T1, rat nNOS; experiment: Hemoglobin NO generation assay; format: biochemical
nNOS = nNOS (Rattus norvegicus, UniProt P29476); experiment: LC/MS of amino acid metabolites after inactivation of nNOS by 1; format: biochemical; conditions: 56 µM of 1, 37 °C, 3 h
rat nNOS [3] = molecular target: T1, rat nNOS; conditions: result in words; reported earlier; cited from earlier work
ferrous nNOS = ferrous nNOS (Rattus norvegicus, UniProt P29476); experiment: Spectral titration of dithionite-reduced; format: binding
Sequence of ferrous nNOS (P29476 whole entry): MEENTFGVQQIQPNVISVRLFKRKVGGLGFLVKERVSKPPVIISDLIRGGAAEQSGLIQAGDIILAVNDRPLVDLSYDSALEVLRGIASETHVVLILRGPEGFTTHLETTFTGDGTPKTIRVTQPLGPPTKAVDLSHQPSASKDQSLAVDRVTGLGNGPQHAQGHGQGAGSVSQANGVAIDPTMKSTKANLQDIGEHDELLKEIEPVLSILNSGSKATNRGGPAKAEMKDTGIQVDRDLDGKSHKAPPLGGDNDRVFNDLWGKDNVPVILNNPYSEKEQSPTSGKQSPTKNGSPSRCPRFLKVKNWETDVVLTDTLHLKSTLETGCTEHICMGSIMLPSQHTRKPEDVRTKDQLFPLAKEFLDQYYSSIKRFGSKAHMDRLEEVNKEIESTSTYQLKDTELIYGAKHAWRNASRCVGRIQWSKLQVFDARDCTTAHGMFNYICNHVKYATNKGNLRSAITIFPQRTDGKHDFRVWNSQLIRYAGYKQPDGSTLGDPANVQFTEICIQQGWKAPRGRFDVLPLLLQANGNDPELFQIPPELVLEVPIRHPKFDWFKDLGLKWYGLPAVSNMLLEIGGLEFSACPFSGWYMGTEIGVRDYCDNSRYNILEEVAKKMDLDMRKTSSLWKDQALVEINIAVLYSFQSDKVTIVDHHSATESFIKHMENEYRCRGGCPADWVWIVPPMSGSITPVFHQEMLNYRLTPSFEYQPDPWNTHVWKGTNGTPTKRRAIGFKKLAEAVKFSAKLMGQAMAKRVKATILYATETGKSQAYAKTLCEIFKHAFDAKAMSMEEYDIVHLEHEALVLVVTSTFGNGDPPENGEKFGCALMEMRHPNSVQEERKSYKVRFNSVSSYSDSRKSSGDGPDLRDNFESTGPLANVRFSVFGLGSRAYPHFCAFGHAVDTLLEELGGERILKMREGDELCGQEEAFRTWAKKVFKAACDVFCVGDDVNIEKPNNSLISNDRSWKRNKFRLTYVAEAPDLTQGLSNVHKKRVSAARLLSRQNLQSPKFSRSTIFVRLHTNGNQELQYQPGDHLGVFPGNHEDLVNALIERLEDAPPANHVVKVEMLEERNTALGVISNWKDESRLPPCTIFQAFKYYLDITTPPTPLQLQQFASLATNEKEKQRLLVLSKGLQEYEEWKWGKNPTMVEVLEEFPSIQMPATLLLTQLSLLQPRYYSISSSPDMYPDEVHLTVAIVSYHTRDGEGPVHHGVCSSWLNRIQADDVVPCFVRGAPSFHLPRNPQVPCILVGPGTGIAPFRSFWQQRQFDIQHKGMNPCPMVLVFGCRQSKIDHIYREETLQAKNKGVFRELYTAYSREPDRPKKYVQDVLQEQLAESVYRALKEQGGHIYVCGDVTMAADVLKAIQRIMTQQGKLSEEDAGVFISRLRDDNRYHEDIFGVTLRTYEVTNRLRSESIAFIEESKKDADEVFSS
Outline: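 Full-length rat nNOS-H4B reduced with dithionite and desalted under anaerobic conditions in a glovebox. Degassed 50 mM HEPES pH 7.5 with 100 mM NaCl; compound stocks made in degassed buffer. Test compound added in 1–2 µL portions from 1, 5 and 20 mM stocks, totalling <2% of volume. Double-beam scans from 350–600 nm, repeated until stable. Peak (~455 nm) minus trough (410 nm) absorbance fitted with a quadratic function for apparent Ks.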

ferric nNOS = ferric nNOS (Rattus norvegicus, UniProt P29476); experiment: Spectral titration of ferric nNOS-H4B; format: binding
Sequence of ferric nNOS (P29476 whole entry): as above
Outline: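 Ferric full-length rat nNOS-H4B, 5 µM, in 50 mM HEPES pH 7.5 with 100 mM NaCl, titrated by 1–2 µL additions of test compound. Difference spectra recorded from 350–550 nm. Peak (~455 nm) minus trough (400 nm) absorbance plotted against ligand concentration.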

Row | SMILES | time-dependent inactivation of nNOS (rat nNOS [1]) | IC50 (rat nNOS [2]) | Ki (rat nNOS [2]) | also measured
1 | CS(=O)(=O)CC(=N)NCCC[C@H](N)C(=O)O [compound 3, (S)-2-Amino-5-(2-(methylsulfonyl)acetimidamido)pentanoic acid] | neither showed time-dependent inactivation | 507 ± 49 µM | 58.3 ± 5.6 µM | 
2 | N=C(C=O)NCCC[C@H](N)C(=O)O [compound 4, (S)-2-Amino-5-(2-oxoacetimidamido)pentanoic acid] | neither was a time-dependent inhibitor | 199 ± 7.1 µM | 22.9 ± 0.82 µM | 
3 | CSCC(=N)NCCC[C@H](N)C(=O)O [compound 1, (S)-2-Amino-5-(2-(methylthio)acetimidamido)pentanoic acid] | inactivator of nNOS |  |  | amount of 2 produced from the inactivation of nNOS by 1 (nNOS): Approximately 0.53 µM; time-dependent inactivation of nNOS (rat nNOS [3]): time-dependent irreversible inhibitor of nNOS
4 | N=C(CO)NCCC[C@H](N)C(=O)O [compound 5, (S)-2-Amino-5-(2-hydroxyacetimidamido)pentanoic acid] | neither was a time-dependent inhibitor | 13 ± 0.67 µM | 1.5 ± 0.08 µM | 
5 | N=C(CS)NCCC[C@H](N)C(=O)O [compound 6, (S)-2-Amino-5-(2-mercaptoacetimidamido)pentanoic acid] | time- and concentration-dependent inactivator | 3.64 ± 0.15 µM | 0.42 ± 0.017 µM | Ki (rat nNOS [1]): 2.9 ± 0.2 µM; kinact (rat nNOS [1]): 0.000767 s⁻¹; kinact/KI (rat nNOS [1]): 267 M⁻¹ s⁻¹; inactivation rate (kinact) relative to 1 (rat nNOS [1]; 6 versus 1): about half the inactivation rate; Kd (ferrous nNOS): 1.6 ± 0.3 µM; heme ligand type from difference spectra (ferrous nNOS; dithionite-reduced nNOS-H4B): still a type-II ligand; Kd (ferric nNOS): 1.8 ± 0.1 µM; heme ligand type from difference spectra (ferric nNOS; ferric nNOS-H4B): type-II ligand
6 | C[S+]([O-])CC(=N)NCCC[C@H](N)C(=O)O (stereo partly drawn) [compound 2, (2S)-2-Amino-5-(2-(methylsulfinyl)acetimidamido)pentanoic acid] | neither showed time-dependent inactivation | 461 ± 20 µM | 53 ± 2.4 µM | 
